Activity calls are given as the source filed them. No cut-off for these calls is given here.
Assays:
Mus musculus [1] = assay: Anticonvulsant activity in CF1 albino mouse assessed as inhibition of subcutaneous pentylenetetrazole-induced seizures at 30 mg/kg, ip after 0.5 hrs; type: functional, organism-based; design: dose 30 mg/kg
Outline: (§1)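 Adult male CF no. 1 albino mice (18-25 g) dosed ip with compound suspended in 0.5% methylcellulose (0.01 mL/g). Convulsant: pentylenetetrazol dissolved in 0.9% saline as a 0.85% solution for mice, given subcutaneously.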

Mus musculus [2] = assay: Anticonvulsant activity in CF1 albino mouse assessed as inhibition of subcutaneous pentylenetetrazole-induced seizures at 100 mg/kg, ip after 0.5 hrs; type: functional, organism-based; design: dose 100 mg/kg; outline: as §1
Mus musculus [3] = assay: Anticonvulsant activity in CF1 albino mouse assessed as inhibition of subcutaneous pentylenetetrazole-induced seizures at 300 mg/kg, ip after 0.5 hrs; type: functional, organism-based; design: dose 300 mg/kg; outline: as §1
Mus musculus [4] = assay: Anticonvulsant activity in CF1 albino mouse assessed as inhibition of subcutaneous pentylenetetrazole-induced seizures at 30 mg/kg, ip after 4 hrs; type: functional, organism-based; design: dose 30 mg/kg; outline: as §1
Mus musculus [5] = assay: Anticonvulsant activity in CF1 albino mouse assessed as inhibition of subcutaneous pentylenetetrazole-induced seizures at 100 mg/kg, ip after 4 hrs; type: functional, organism-based; design: dose 100 mg/kg; outline: as §1
Mus musculus [6] = assay: Teratogenic effect in SWV mouse assessed as resorptions at 486 mg/kg, ip administered on morning of day 8 of gestation; type: toxicity, organism-based; design: dose 486 mg/kg, route intraperitoneal; conditions: in vivo
Outline: (§2)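 SWV inbred mice: two-month-old nulligravid females mated overnight with males and checked for vaginal plugs next morning; gestation onset taken as 10 p.m. the previous night. On gestation day 8.5 each dam got one ip injection, 0.55–2.7 mmol/kg, in 25% aqueous Cremophor EL (vehicle controls dosed alike), 10 μL/g body weight. Litters and implants tallied; resorptions and live fetuses reported as counts with percentages.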

Mus musculus [7] = assay: Teratogenic effect in SWV mouse assessed as resorptions at 294 mg/kg, ip administered on morning of day 8 of gestation; type: toxicity, organism-based; design: dose 294 mg/kg, route intraperitoneal; conditions: in vivo; outline: as §2
Mus musculus [8] = assay: Teratogenic effect in SWV mouse assessed as resorptions at 148 mg/kg, ip administered on morning of day 8 of gestation; type: toxicity, organism-based; design: dose 148 mg/kg, route intraperitoneal; conditions: in vivo; outline: as §2
Mus musculus [9] = assay: Teratogenic effect in SWV mouse assessed as fetuses with neural tube deffects at 486 mg/kg, ip administered on morning of day 8 of gestation; type: toxicity, organism-based; design: dose 486 mg/kg, route intraperitoneal; conditions: in vivo
Outline: (§3)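 Two-month-old nulligravid SWV females were mated overnight and checked for vaginal plugs the next morning; gestation onset was set at 10 p.m. the previous night. On gestation day 8.5, each dam received a single ip injection (0.55-2.7 mmol/kg range) or vehicle (25% aqueous Cremophor EL) at 10 μL/g body weight. Litters were scored for implants, resorptions, live and dead fetuses, and fetuses with neural tube defects.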

Mus musculus [10] = assay: Teratogenic effect in SWV mouse assessed as fetuses with neural tube deffects at 294 mg/kg, ip administered on morning of day 8 of gestation; type: toxicity, organism-based; design: dose 294 mg/kg, route intraperitoneal; conditions: in vivo; outline: as §3
Mus musculus [11] = assay: Teratogenic effect in SWV mouse assessed as live fetuses at 486 mg/kg, ip administered on morning of day 8 of gestation; type: toxicity, organism-based; design: dose 486 mg/kg, route intraperitoneal; conditions: in vivo; outline: as §2
Mus musculus [12] = assay: Teratogenic effect in SWV mouse assessed as live fetuses at 294 mg/kg, ip administered on morning of day 8 of gestation; type: toxicity, organism-based; design: dose 294 mg/kg, route intraperitoneal; conditions: in vivo; outline: as §3
Mus musculus [13] = assay: Teratogenic effect in SWV mouse assessed as live fetuses at 148 mg/kg, ip administered on morning of day 8 of gestation; type: toxicity, organism-based; design: dose 148 mg/kg, route intraperitoneal; conditions: in vivo; outline: as §3
Mus musculus [14] = assay: Anticonvulsant activity in CF1 albino mouse assessed as inhibition of maximal electroshock-induced seizures at 30 mg/kg, ip after 0.5 hrs; type: functional, organism-based; design: dose 30 mg/kg
Outline: (§4)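 Test compounds suspended in 0.5% methylcellulose and given ip to adult male CF no. 1 albino mice (18-25 g) at 0.01 mL/g body weight before maximal electroshock challenge.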

Mus musculus [15] = assay: Anticonvulsant activity in CF1 albino mouse assessed as inhibition of maximal electroshock-induced seizures at 30 mg/kg, ip after 4 hrs; type: functional, organism-based; design: dose 30 mg/kg; outline: as §4
Mus musculus [16] = assay: Anticonvulsant activity in CF1 albino mouse assessed as inhibition of maximal electroshock-induced seizures at 300 mg/kg, ip after 4 hrs; type: functional, organism-based; design: dose 300 mg/kg; outline: as §4
Mus musculus [17] = assay: Anticonvulsant activity in CF1 albino mouse assessed as inhibition of subcutaneous pentylenetetrazole-induced seizures at 300 mg/kg, ip after 4 hrs; type: functional, organism-based; design: dose 300 mg/kg; outline: as §1
Mus musculus [18] = assay: Neurotoxicity in CF1 albino mouse assessed as motor impairment at 30 mg/kg, ip after 0.5 hrs; type: toxicity, organism-based; design: dose 30 mg/kg, route intraperitoneal; conditions: in vivo
Mus musculus [19] = assay: Neurotoxicity in CF1 albino mouse assessed as motor impairment at 100 mg/kg, ip after 0.5 hrs; type: toxicity, organism-based; design: dose 100 mg/kg, route intraperitoneal; conditions: in vivo
Mus musculus [20] = assay: Neurotoxicity in CF1 albino mouse assessed as motor impairment at 300 mg/kg, ip after 0.5 hrs; type: toxicity, organism-based; design: dose 300 mg/kg, route intraperitoneal; conditions: in vivo
Mus musculus [21] = assay: Neurotoxicity in CF1 albino mouse assessed as motor impairment at 30 mg/kg, ip after 4 hrs; type: toxicity, organism-based; design: dose 30 mg/kg, route intraperitoneal; conditions: in vivo
Mus musculus [22] = assay: Neurotoxicity in CF1 albino mouse assessed as motor impairment at 100 mg/kg, ip after 4 hrs; type: toxicity, organism-based; design: dose 100 mg/kg, route intraperitoneal; conditions: in vivo
Mus musculus [23] = assay: Neurotoxicity in CF1 albino mouse assessed as motor impairment at 300 mg/kg, ip after 4 hrs; type: toxicity, organism-based; design: dose 300 mg/kg, route intraperitoneal; conditions: in vivo
Rattus norvegicus [24] = species: Rattus norvegicus; assay: Protective index, ratio of TD50 for rat to ED50 for maximal electroshock-induced rat seizure model
Rattus norvegicus [25] = assay: Neurotoxicity in Sprague-Dawley rat assessed as motor impairment at 30 mg/kg, po after 0.25 to 4 hrs; conditions: in vivo
Rattus norvegicus [26] = assay: Anticonvulsant activity in po dosed rat assessed as inhibition of maximal electroshock-induced seizures
Rattus norvegicus [27] = assay: Anticonvulsant activity in Sprague-Dawley rat assessed as inhibition of maximal electroshock-induced seizures at 30 mg/kg, po after 2 hrs
Rattus norvegicus [28] = assay: Anticonvulsant activity in Sprague-Dawley rat assessed as inhibition of maximal electroshock-induced seizures at 30 mg/kg, po after 4 hrs
Mus musculus [29] = assay: Teratogenic effect in SWV mouse assessed as resorptions at 325 mg/kg, ip administered on morning of day 8 of gestation; type: toxicity, organism-based; design: dose 325 mg/kg, route intraperitoneal; conditions: in vivo
Mus musculus [30] = assay: Teratogenic effect in SWV mouse assessed as resorptions at 164 mg/kg, ip administered on morning of day 8 of gestation; type: toxicity, organism-based; design: dose 164 mg/kg, route intraperitoneal; conditions: in vivo
Mus musculus [31] = assay: Teratogenic effect in SWV mouse assessed as fetuses with neural tube deffects at 325 mg/kg, ip administered on morning of day 8 of gestation; type: toxicity, organism-based; design: dose 325 mg/kg, route intraperitoneal; conditions: in vivo
Mus musculus [32] = assay: Teratogenic effect in SWV mouse assessed as live fetuses at 325 mg/kg, ip administered on morning of day 8 of gestation; type: toxicity, organism-based; design: dose 325 mg/kg, route intraperitoneal; conditions: in vivo
Mus musculus [33] = assay: Teratogenic effect in SWV mouse assessed as live fetuses at 164 mg/kg, ip administered on morning of day 8 of gestation; type: toxicity, organism-based; design: dose 164 mg/kg, route intraperitoneal; conditions: in vivo
Mus musculus [34] = assay: Anticonvulsant activity in CF1 albino mouse assessed as inhibition of maximal electroshock-induced seizures at 100 mg/kg, ip after 0.5 hrs; type: functional, organism-based; design: dose 100 mg/kg; outline: as §4
Mus musculus [35] = assay: Anticonvulsant activity in CF1 albino mouse assessed as inhibition of maximal electroshock-induced seizures at 300 mg/kg, ip after 0.5 hrs; type: functional, organism-based; design: dose 300 mg/kg; outline: as §4
Rattus norvegicus [36] = assay: Anticonvulsant activity in Sprague-Dawley rat assessed as inhibition of maximal electroshock-induced seizures at 30 mg/kg, po after 1 hr
Rattus norvegicus [37] = assay: Anticonvulsant activity in Sprague-Dawley rat assessed as inhibition of maximal electroshock-induced seizures at 30 mg/kg, po after 30 mins
Rattus norvegicus [38] = assay: Anticonvulsant activity in Sprague-Dawley rat assessed as inhibition of maximal electroshock-induced seizures at 30 mg/kg, po after 15 mins
Mus musculus [39] = assay: Teratogenic effect in SWV mouse assessed as fetuses with neural tube deffects at 148 mg/kg, ip administered on morning of day 8 of gestation; type: toxicity, organism-based; design: dose 148 mg/kg, route intraperitoneal; conditions: in vivo; outline: as §3
Mus musculus [40] = assay: Anticonvulsant activity in CF1 albino mouse assessed as inhibition of maximal electroshock-induced seizures at 100 mg/kg, ip after 4 hrs; type: functional, organism-based; design: dose 100 mg/kg; outline: as §4

| SMILES | Activity (Mus musculus [1]) | Activity (Mus musculus [2]) | Activity (Mus musculus [3]) | Activity (Mus musculus [4]) | Activity (Mus musculus [5]) | Activity (Mus musculus [6]) [%] | Activity (Mus musculus [7]) [%] | Activity (Mus musculus [14]) | Activity (Mus musculus [15]) | Activity (Mus musculus [16]) | Activity (Mus musculus [17]) | Activity (Mus musculus [18]) | Activity (Mus musculus [19]) | Activity (Mus musculus [20]) | Activity (Mus musculus [21]) | Activity (Mus musculus [22]) | Activity (Mus musculus [23]) | Ratio TD50/ED50 (Rattus norvegicus [24]) | Activity (Rattus norvegicus [25]) | ED50 (Rattus norvegicus [26]) [mg/kg] | further results |
| --- | --- | --- | --- | --- | --- | --- | --- | --- | --- | --- | --- | --- | --- | --- | --- | --- | --- | --- | --- | --- | --- |
| CC(C)(C)CC(=O)Nc1ccc(S(N)(=O)=O)cc1 | inactive | inactive | inactive | inactive | inactive | 8.9 | 8.4 | inactive | inactive | Active | inactive | Non-toxic | Non-toxic | Non-toxic | Non-toxic | Non-toxic | Non-toxic | >53.2 | Non-toxic | 9.4 | Activity (Mus musculus [8]): 8.6%; Activity (Mus musculus [9]): 15%; Activity (Mus musculus [10]): 3.7%; Activity (Mus musculus [11]): 91.1%; Activity (Mus musculus [12]): 91.6%; Activity (Mus musculus [13]): 91.4%; Activity (Rattus norvegicus [27]): Active; Activity (Rattus norvegicus [28]): Active |
| CCCC(C(=O)Nc1ccc(S(N)(=O)=O)cc1)C(C)C (stereo not given) | inactive | inactive | inactive | inactive | inactive |  |  | inactive | inactive | Active | inactive | Non-toxic | Non-toxic | Non-toxic | Non-toxic | Non-toxic | Non-toxic | >12 | Non-toxic | 41.5 | Activity (Mus musculus [29]): 35.4%; Activity (Mus musculus [30]): 10.3%; Activity (Mus musculus [31]): 2%; Activity (Mus musculus [32]): 64.6%; Activity (Mus musculus [33]): 100%; Activity (Mus musculus [34]): inactive; Activity (Mus musculus [35]): Active; Activity (Rattus norvegicus [36]): Active; Activity (Rattus norvegicus [37]): inactive; Activity (Rattus norvegicus [38]): inactive |
| CCC(C)CC(=O)Nc1ccc(S(N)(=O)=O)cc1 (stereo not given) | inactive | inactive | inactive | inactive | inactive | 68 | 32.5 | inactive | inactive | inactive | inactive | Non-toxic | Non-toxic | Non-toxic | Non-toxic | Non-toxic | Non-toxic | >30.4 | Non-toxic | 16.4 | Activity (Mus musculus [8]): 10.6%; Activity (Mus musculus [9]): 9.4%; Activity (Mus musculus [10]): 9.9%; Activity (Mus musculus [39]): 1.1%; Activity (Mus musculus [11]): 32%; Activity (Mus musculus [12]): 67.5%; Activity (Mus musculus [13]): 89.4%; Activity (Mus musculus [34]): inactive; Activity (Mus musculus [35]): inactive; Activity (Mus musculus [40]): inactive; Activity (Rattus norvegicus [36]): Active; Activity (Rattus norvegicus [27]): Active; Activity (Rattus norvegicus [28]): Active; Activity (Rattus norvegicus [37]): Active |
